PREPL inh: human PREPL enzyme inhibition; recombinant PREPL, fluorescence polarization activity-based probe; inhibition, % at 5.96 µM; 320,000 compounds, 0.68% hits; AID 2751; in the data active = inhibition above about 43%;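 also: 0% = enzyme with DMSO and 100% = wells lacking enzyme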
Target sequence (Q4J6C6 whole entry, looked up): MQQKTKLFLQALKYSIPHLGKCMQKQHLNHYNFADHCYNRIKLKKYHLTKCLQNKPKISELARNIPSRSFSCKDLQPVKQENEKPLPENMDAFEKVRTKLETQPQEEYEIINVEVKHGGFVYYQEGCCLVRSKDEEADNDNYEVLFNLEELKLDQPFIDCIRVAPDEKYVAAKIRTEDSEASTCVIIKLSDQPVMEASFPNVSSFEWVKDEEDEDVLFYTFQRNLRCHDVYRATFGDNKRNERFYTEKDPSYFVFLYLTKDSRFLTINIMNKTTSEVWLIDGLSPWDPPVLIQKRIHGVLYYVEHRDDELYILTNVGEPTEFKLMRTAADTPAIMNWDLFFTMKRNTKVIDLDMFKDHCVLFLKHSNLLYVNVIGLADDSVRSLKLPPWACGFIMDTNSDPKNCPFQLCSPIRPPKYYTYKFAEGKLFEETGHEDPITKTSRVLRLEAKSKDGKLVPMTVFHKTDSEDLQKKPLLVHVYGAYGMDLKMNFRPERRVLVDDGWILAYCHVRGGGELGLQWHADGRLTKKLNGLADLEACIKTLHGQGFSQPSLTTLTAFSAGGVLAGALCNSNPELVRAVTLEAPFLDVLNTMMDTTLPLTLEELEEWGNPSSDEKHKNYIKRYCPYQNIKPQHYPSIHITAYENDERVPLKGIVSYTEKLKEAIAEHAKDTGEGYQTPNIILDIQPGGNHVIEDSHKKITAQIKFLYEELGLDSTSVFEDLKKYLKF
Apaf-1 inh: inhibitors of human Apaf-1 apoptosome; O14727; reconstituted apoptosome caspase-3 activity, DEVD-Rh110 fluorescence; inhibition, % at 20 µM; 330,000 compounds, 0.71% hits; active = inhibition of at least 40% at 20 µM;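 also: plate controls were DMSO wells for no effect and DEVD-CHO caspase inhibitor wells for full effect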
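System: reconstituted apoptosome with Apaf-1, cytochrome c, caspase-9, procaspase-3, dATP; Signal: Rh110 fluorescence intensity; Schedule: 30 min compound preincubation, 50 min activation, room temperature; Reagent: cytochrome c trigger plus (Z-DEVD)2-Rh110 caspase-3 substrate.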
EBNA-1 inh: blocks EBNA-1 binding to DNA | EBNA-1 DNA binding, fluorescence polarization | inhibition, % at 14.8 µM | 300,000 compounds, 0.34% hits | AID 1950; in the data active = inhibition above about 28%
UBC13 polyUb: blocks human UBC13 polyubiquitin chain formation; P61088; TR-FRET; inhibition, % at 20 µM; 330,000 compounds, 0.47% hits; in the data active = inhibition above about 45%, passing the limit was not always enough
ZTA DNA inh: ZTA (EBV) inhibition in EBNA-1 counter-screen; ZTA-DNA binding, fluorescence polarization; inhibition, % at 11 µM; 320,000 compounds, 0.15% hits; AID 2234; in the data active = inhibition above about 33%
Casp3 counter: caspase-3 inhibition (UBC13 counter-screen); inhibition, % at 20 µM; AID 488856; shares compounds with UBC13 polyUb; 1,400 compounds, 4% hits; Recombinant caspase-3, Caspase-Glo 3/7 luminescence, 60 min;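 active = mean inhibition across replicates above about 26%, limit read from the data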;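 also: plate controls were DMSO with caspase-3 for no effect and DMSO wells lacking enzyme for full effect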
UBC13 conf: human UBC13 polyubiquitin inhibition, confirmed. AID 488859. shares compounds with UBC13 polyUb. UBC13 polyubiquitination, TR-FRET, biochemical. inhibition, % at 10 µM. 1,400 compounds, 68% hits; in the data active = inhibition above about 45%
Apaf-1 inh conf: confirmation of Apaf-1 inhibitors | inhibition, % at 20 µM | 1,800 compounds, 25% hits | AID 504614 | reconstituted apoptosome, caspase-3 DEVD-Rh110 fluorescence | shares compounds with Apaf-1 inh;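 active = mean inhibition of at least 40% at 20 µM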;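 also: plate controls were DMSO wells for no effect and DEVD-CHO caspase inhibitor control wells for full effect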
Rh110 quench: interferes with Rh110 fluorescence, flagging false Apaf-1 inhibitors. shares compounds with Apaf-1 inh. activation (fluorescence interference), % at 20 µM. AID 504615. Rh110 fluorescence interference, quenched caspase reaction. 1,800 tested, under 10 active;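 active = signal rise of 40% or more at 20 µM, treated as a fluorescence artifact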
The depositor's hits bear a star; · = not tested or not shown; ! = repeats disagree. Shown are actives, neighbours in structure and some others; about 1.7% of the full set was active somewhere.

SMILES | PREPL inh | Apaf-1 inh | EBNA-1 inh | UBC13 polyUb | ZTA DNA inh | Casp3 counter | UBC13 conf | Apaf-1 inh conf | Rh110 quench
CCSc1ccc2c(c1)N(CCCN1CCN(C)CC1)c1ccccc1S2 | 35.0 | 56.8* | -2.2 | 74.9* | 1.6 | -2.3 | 64.4* | 18.1 | -1.0
C/C(=N\NC(=O)CC1N=C(Cc2ccccc2)NNC1=O)c1ccccc1 (stereo not given) | 5.8 | 0.2 | 6.4 | 4.2 | -11.6 | · | · | · | ·
Cc1cc(N2CCN(c3ccc(C(F)(F)F)cc3[N+](=O)[O-])CC2)c2ccccc2n1 | 21.2 | 27.4 | -5.3 | 5.3 | 5.2 | · | · | · | ·
c1coc(-c2nnc3sc(Cc4cccs4)nn23)c1 | 20.1 | -4.2 | -7.6 | -4.2 | -12.2 | · | · | · | ·
O=C(O)CNCC1COc2ccccc2O1 (stereo not given) | -0.1 | -18.2 | 0.9 | 2.3 | 8.4 | · | · | · | ·
Cc1ccc2[nH]c3c(Cl)ncnc3c2c1 | -5.5 | -17.5 | 3.8 | 9.1 | 4.5 | · | · | · | ·
CCCCCCNC(=O)N[C@@H](C(=O)NCCC[C@H]1CN2C(=NC[C@@H]2Cc2ccccc2)N1CCc1cccc(OC)c1)C(C)C | 34.2 | 53.7* | -9.6 | 56.6* | -22.9 | 1.5 | 60.7* | 20.9 | 13.6
CCc1ccc(N(C(=O)c2snc(C(N)=O)c2N)C(C(=O)NCC2CCCO2)c2ccco2)cc1 (stereo not given) | -4.7 | 16.7 | -2.9 | 61.0* | 0.5 | 0.7 | 58.7* | · | ·
OCCN1CCN(CCCN2c3ccccc3Sc3ccc(C(F)(F)F)cc32)CC1 | 21.2 | 47.6* | 5.7 | 86.9* | 1.2 | -1.6 | 92.1* | 8.7 | 5.2
O=C(Cc1cccs1)Nc1ccon1 | 1.4 | -12.5 | 2.3 | -3.0 | -10.8 | · | · | · | ·
CSc1ccc2c(c1)C(N1CCN(C)CC1)Cc1ccccc1S2 (stereo not given) | -2.5 | 47.8*! | -5.9 | 51.6*! | 7.8 | 3.6 | 25.1 | 20.7 | 17.0
CC(C)N1CCc2c(sc(NC(=O)c3ccc(S(=O)(=O)N4CCc5ccccc54)cc3)c2C(N)=O)C1 | 6.3 | 45.6* | 8.0 | 50.4* | -11.9 | 0.2 | 40.7 | 3.2 | 0.8
CC(C)C[C@H](NC(=O)c1nc[nH]c1C(=O)N[C@@H](CCCCN)C(=O)OC(C)(C)C)C(=O)OC(C)(C)C | 11.5 | 42.6* | · | 53.2* | · | 0.1 | 53.4* | 9.9 | 6.8
c1ccc(-n2ncc3c(N4CCCCC4)ncnc32)cc1 | 10.6 | 8.3 | 5.6 | 6.9 | -13.1 | · | · | · | ·
Cc1nc(N)sc1C(=O)N/N=C/c1ccc([N+](=O)[O-])cc1 | 1.9 | -10.5 | -9.3 | 36.0 | -3.4 | · | · | · | ·
COc1ccc(C[C@H]2CN3C(=NC[C@@H]3Cc3ccc(O)cc3)N2C[C@H](C)NC(=O)CCC2CCCCC2)cc1 | -1.4 | 17.8 | -5.0 | 40.8 | -10.3 | · | · | · | ·
CN[C@H]1CC[C@@H](c2ccc(Cl)c(Cl)c2)c2ccccc21 | -11.3 | 54.0* | 5.4 | · | -9.8 | -3.4 | · | 5.1 | -3.2
CCn1c(=O)c(C(=O)NNC(=O)c2ccccc2Cl)c(O)c2ccccc21 | 8.5 | 5.1 | -3.3 | 5.8 | -10.8 | · | · | · | ·
OC(c1cc(C(F)(F)F)nc2c(C(F)(F)F)cccc12)C1CCCCN1 (stereo not given) | -10.7 | 48.2* | 11.9 | 68.1* | 14.5 | -5.5 | 48.9* | 27.1 | 1.6
COC(=O)CN=Cc1c(C)[nH]n(-c2ccccc2)c1=O | -9.5 | -10.6 | 6.8 | 2.7 | -1.7 | · | · | · | ·
COc1ccc(-c2csc3ncnc(N4CCN(c5ccccc5)CC4)c23)cc1 | 2.7 | 22.3 | 3.9 | 4.5 | 7.6 | · | · | · | ·
CN(C)c1ccc(/C=N/NC(=O)c2cc(-c3ccc4c(c3)OCO4)n[nH]2)cc1 | 24.2 | 1.4 | -10.9 | -4.9 | -5.8 | · | · | · | ·
Cc1nc2sccn2c(=O)c1CCN1CCC(=C(c2ccc(F)cc2)c2ccc(F)cc2)CC1 | 1.8 | 42.3* | 10.1 | 45.3* | -1.3 | -1.4 | 22.2 | 18.8 | 8.5
c1ccc2c(-c3ccc(OCCN4CCCCC4)cc3)c(-c3ccsc3)sc2c1 | -3.7 | 59.1* | · | 58.5* | · | -3.1 | 55.8* | 9.5 | 9.9
Cc1ccc(C(=O)N(CC(=O)NC2CCCC2)c2ccccc2C)s1 | -9.9 | 9.4 | -0.1 | -3.9 | -0.5 | · | · | · | ·
SMILES | PREPL inh | Apaf-1 inh | EBNA-1 inh | UBC13 polyUb | ZTA DNA inh | Casp3 counter | UBC13 conf | Apaf-1 inh conf | Rh110 quench
Cc1ccc(N(CC(=O)N/N=C/c2ccc(OC3CSC3)cc2)S(=O)(=O)c2ccccc2)cc1 | -8.5 | 7.0 | 4.5 | -12.3 | -2.0 | · | · | · | ·
Cc1ccc(C(=O)NCC(=O)N2CCCCCC2)cc1 | -7.5 | 4.7 | 7.6 | 2.9 | 8.2 | · | · | · | ·
Cc1ccc(NC(=O)CSCC(=O)N(C)Cc2ccc(Cl)c(Cl)c2)cc1 | -17.2 | 27.6 | · | 18.4 | 1.6 | · | · | · | ·
CCOc1ccc(NS(=O)(=O)c2cc(C(=O)NCCCN3CCOCC3)ccc2C)cc1 | 14.4 | 65.5* | · | 73.6* | 12.6 | -2.2 | 94.1* | 34.2 | 6.7
OCCN1CCN(CC/C=C2/c3ccccc3Sc3ccc(C(F)(F)F)cc32)CC1 | 2.9 | 58.5* | 1.6 | 66.2* | -3.5 | -0.6 | 70.9* | 11.4 | 2.1
CCC(=O)N1CCN(c2ccc(NC(=S)NC(=O)COc3ccccc3)cc2)CC1 | 22.9 | 17.7 | -8.1 | 1.2 | -8.3 | · | · | · | ·
COc1ccc(C(CCN2CCCC(C)C2)c2c(OC)cc(OC)c3c(-c4ccccc4)cc(=O)oc23)cc1 (stereo not given) | 5.3 | 54.4* | -7.1 | 58.9* | -5.7 | 0.5 | 45.2* | 25.6 | 0.9
Cc1csc2c(N3CCN(C(=S)Nc4ccc(C(F)(F)F)cc4)CC3)ncnc12 | -10.6 | 10.2 | -12.1 | 5.3 | -17.2 | · | · | · | ·
CC(C)(C)OC(=O)[C@H](Cc1ccccc1)NC(=O)c1nc[nH]c1C(=O)N[C@@H](CCCCN)C(=O)OC(C)(C)C | 24.7 | 50.9* | · | 72.6* | · | -3.5 | 75.5* | 9.6 | 6.8
CCN(CC)CCCNc1ccc(-c2nnc(-c3ccc(OCC(C)C)cc3)o2)cn1 | -5.5 | 41.4* | -3.7 | 46.8* | 0.6 | 4.5 | 77.5* | 31.6 | 8.7
CC(=O)Nc1ccc(NC(=O)CSc2nnc(NC(=O)C3CC(=O)N(c4ccccc4)C3)s2)cc1 (stereo not given) | -1.2 | 9.6 | 11.7 | -1.1 | -5.8 | · | · | · | ·
